Only some compounds are listed: those with a hit (about 1.7% of all), similar ones and a draw of the others.
VIM-2 inhibitor: inhibitors of Pseudomonas aeruginosa VIM-2 metallo-beta-lactamase; purified VIM-2, nitrocefin hydrolysis, epi-absorbance fluorescence; inhibition, % at 5.6 µM; 290,000 compounds, 0.89% hits; AID 1527;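 active means inhibition above the mean of all tested compounds plus 3 SD, cutoff set per screening run, cut at about 7.5% in these data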;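 further: red hydrolysis product quenches plate fluorescence so inhibitors raise well fluorescence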
proCasp3 act: activators of human procaspase-3; activation, % at 8.5 µM; recombinant procaspase-3 D3A, Ac-DEVD-pNA absorbance 405 nm; P42574; 330,000 compounds, 0.11% hits; AID 463141;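 active means activation above the mean of all tested compounds plus 3 SD, cut at about 21% in these data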
Target sequence (P42574 whole entry D9A/D28A/D175A): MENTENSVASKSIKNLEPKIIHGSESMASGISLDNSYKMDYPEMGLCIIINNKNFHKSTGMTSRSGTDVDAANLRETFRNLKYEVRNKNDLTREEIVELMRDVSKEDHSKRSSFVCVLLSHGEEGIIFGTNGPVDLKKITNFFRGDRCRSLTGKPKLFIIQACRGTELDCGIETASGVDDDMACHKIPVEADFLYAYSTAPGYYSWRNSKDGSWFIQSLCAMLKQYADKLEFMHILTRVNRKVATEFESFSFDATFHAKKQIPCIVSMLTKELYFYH
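Assay system: Procaspase-3 D3A mutant, all three cleavage aspartates alanine. Buffer or medium: Zinc-free HEPES saline buffer with Triton X-100. Times: 1 h compound preincubation, 2 h substrate hydrolysis at 25 °C. Measured by: 405 nm absorbance of p-nitroaniline, reads at 0 and 120 min. Read-out basis: percent activation relative to control range. Replicates: singlicate.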
proCasp7 act: activates human procaspase-7, counter-screen for procaspase-3 activators | P55210 | recombinant procaspase-7, Ac-DEVD-pNA absorbance 405 nm; D23A/D198A/D206A triple mutant, cannot self-cleave; scale: DMSO 0, 5 µM enzyme 100 | activation, % at 8.5 µM | 330,000 compounds, 0.093% hits;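 active means percent activation above the screen-wide mean plus 3 SD, cut at about 25% in these data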
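Detection: p-Nitroaniline absorbance at 405 nm, read at 0 and 120 min; system: Uncleavable procaspase-7 mutant enzyme; evaluation: % activation from two-timepoint absorbance difference, scaled to controls; times: 1 h enzyme–compound preincubation and 2 h substrate reaction, both 25 °C; buffer or medium: Zinc-free HEPES pH 7.4 with 300 mM NaCl, 0.01% Triton X-100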
IMP-1 inh-1: blocks Pseudomonas aeruginosa IMP-1 metallo-beta-lactamase | purified IMP-1, nitrocefin hydrolysis, epi-absorbance fluorescence | 290,000 compounds, 0.45% hits | inhibition, % at 5.6 µM;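 active means inhibition above the mean plus 3 SD of all compounds in the same screening run, cut at about 4.5% in these data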
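System: Purified IMP-1 | Read-out basis: Percent enzyme inhibition | Controls: IMP-1 with DMSO as 0%, enzyme-free DMSO as 100% | Replicates: One well per compound | Doses: 5.6 µM nominal single concentration | Detection: Epi-absorbance fluorescence, 480 nm excitation, 530 nm emission | Incubation: 25 °C, 15 min preincubation, 25 min reaction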
Neddyl block: inhibitors of human cullin neddylation | TR-FRET cullin neddylation, biochemical | calls only at 25 µM | 360,000 compounds, 0.58% hits | AID 651699; in the data active means inhibition above about 36%
PolyA inh: blocks polyadenylation in yeast reporter cells | S. cerevisiae SKY197-pL101 polyadenylation reporter, beta-gal luminescence; efflux-impaired pdr1/pdr3 knockout yeast; score 100 = 6 SD above DMSO | activity score, % at 12 µM | 300,000 compounds, 0.02% hits | AID 1875;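 active means lowest replicate activity score at least 50, where 100 means six control SD above control mean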;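 further: yeast exposed to compound for 9 h at 30 °C; higher score means more reporter readthrough which indicates perturbed polyadenylation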
IMP-1 inh-2: IMP-1 inhibition, counter-screen for VIM-2 inhibitors; shares compounds with VIM-2 inhibitor; purified IMP-1, nitrocefin hydrolysis, epi-absorbance fluorescence; inhibition, % at 5.6 µM; 1,300 tested, under 10 active; AID 1856; call rule not given here
VIM-2 FRET inh: VIM-2 FRET inhibition, artifact counter-screen; shares compounds with VIM-2 inhibitor; purified VIM-2, CCF2 FRET substrate hydrolysis; inhibition, % at 5.6 µM; 1,300 compounds, 23% hits;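 active means inhibition above the mean of all tested compounds plus 3 SD, cut at about 19% in these data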
TEM-1 inh: blocks E. coli TEM-1 beta-lactamase in VIM-2 selectivity screen | inhibition, % at 5.6 µM | 1,300 compounds, 3% hits | AID 1866 | Purified TEM-1, nitrocefin hydrolysis, epi-absorbance fluorescence | shares compounds with VIM-2 inhibitor;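 active means inhibition above that campaign's mean inhibition plus 3 SD, cut at about 0.46% in these data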
Target sequence (P62593 whole entry, looked up): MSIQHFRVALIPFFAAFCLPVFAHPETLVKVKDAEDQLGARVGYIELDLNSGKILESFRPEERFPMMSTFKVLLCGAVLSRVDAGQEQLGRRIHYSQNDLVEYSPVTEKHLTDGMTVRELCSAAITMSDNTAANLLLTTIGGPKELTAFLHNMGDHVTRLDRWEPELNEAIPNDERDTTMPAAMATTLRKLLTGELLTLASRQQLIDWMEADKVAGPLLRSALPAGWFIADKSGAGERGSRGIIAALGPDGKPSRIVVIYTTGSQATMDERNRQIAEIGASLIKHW
VIM-2 confirm 2: confirmation of P. aeruginosa VIM-2 metallo-beta-lactamase inhibitors | shares compounds with VIM-2 inhibitor | purified VIM-2, nitrocefin hydrolysis, epi-absorbance | inhibition, % at 5.6 µM | 1,300 compounds, 96% hits | AID 2187;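 active means inhibition of the VIM-2 beta-lactamase enzyme above about 11% from the earlier first-round screen, limit read from the data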
Each line names hits and unclear results; the compound was inactive in the other large screens (follow-up assays come after a bar, where shown).

COc1ccc(CNC(=O)COc2ccc(C(=O)c3ccc(F)cc3)cc2)cc1	none
CCCCCCNc1cc(C)oc(=O)c1C(C)=O	none
COc1ccc2c(C)cc3n[nH]c(=S)n3c2c1	VIM-2 inhibitor 13 (not shown: Neddyl block) | IMP-1 inh-2 inactive | VIM-2 FRET inh 21 | TEM-1 inh inactive | VIM-2 confirm 2 19
CSCC[C@H](NC(=O)C1CCCC1)c1nc2ccccc2[nH]1	none
COc1ccccc1C(=O)Nc1nnc(SCC(=O)NCC2CCCO2)s1 (stereo unspecified)	VIM-2 inhibitor 15 | IMP-1 inh-2 inactive | VIM-2 FRET inh 33 | TEM-1 inh inactive | VIM-2 confirm 2 21
COc1cccc(CN(C)C(=O)c2ccc(S(=O)(=O)Nc3ccccc3F)cc2)c1OC	none (no result: VIM-2 inhibitor, proCasp3 act, proCasp7 act, IMP-1 inh-1, PolyA inh)
Cn1nc(-c2ccc(NCCO)c([N+](=O)[O-])c2)c2ccccc2c1=O	VIM-2 inhibitor 16 | IMP-1 inh-2 inactive | VIM-2 FRET inh inactive | TEM-1 inh inactive | VIM-2 confirm 2 45
O=C(COc1ccc(-c2ccccc2)cc1)NNC(=O)Nc1ccc(F)cc1F	none
CCOc1ccc(-c2nnc(-c3ccncc3)o2)cc1OCC	VIM-2 inhibitor 23.8 | IMP-1 inh-2 inactive | VIM-2 FRET inh inactive | TEM-1 inh inactive | VIM-2 confirm 2 31.2
Cc1ccc(/C=C2/SC(=S)N(c3ccc(S(=O)(=O)Nc4nccs4)cc3)C2=O)cc1	none
O=C(CSc1nnc(NC(=O)c2cc(Br)ccc2Cl)s1)NCC1CCCO1 (stereo unspecified)	VIM-2 inhibitor 25 | IMP-1 inh-2 inactive | VIM-2 FRET inh 48 | TEM-1 inh inactive | VIM-2 confirm 2 33
CC(=O)NCCn1c(SCC(=O)c2ccccc2)nc2ccccc2c1=O	VIM-2 inhibitor 14 | IMP-1 inh-2 inactive | VIM-2 FRET inh 24 | TEM-1 inh inactive | VIM-2 confirm 2 20
CCOC(=O)c1cc(-c2ccncc2)nc2c1c(C)nn2-c1ccccn1	VIM-2 inhibitor 42 | IMP-1 inh-2 inactive | VIM-2 FRET inh inactive | TEM-1 inh inactive | VIM-2 confirm 2 58
O=C1/C(=C/C=C/c2ccccc2)Oc2c1ccc(O)c2CN1CCN(CCO)CC1	PolyA inh inconclusive
CCOCCCNC(=O)c1cc2c(=O)n3cccc(C)c3nc2s1	VIM-2 inhibitor 16.4 (not shown: Neddyl block) | IMP-1 inh-2 inactive | VIM-2 FRET inh inactive | TEM-1 inh inactive | VIM-2 confirm 2 30.8
COc1ccc(CN(C)C(=O)c2cc(S(=O)(=O)Nc3ccccc3F)ccc2C)c(OC)c1	IMP-1 inh-1 4.8
CS(=O)(=O)N1N=C(c2ccco2)CC1c1cccc([N+](=O)[O-])c1 (stereo unspecified)	none
CCn1cc(C(=O)NCCCOC)c(=O)c2cc(S(=O)(=O)N(C)C3CCCCC3)ccc21	none
Cc1ccc(CCNC(=O)C2CCN(S(=O)(=O)c3cccc4cccnc34)CC2)cc1	none
O=C1N=C(c2ccccc2)C(c2ccccc2)N1 (stereo unspecified)	VIM-2 inhibitor 15.3 (not shown: Neddyl block) | IMP-1 inh-2 inactive | VIM-2 FRET inh inactive | TEM-1 inh inactive | VIM-2 confirm 2 50.6
CCCCc1cc(=O)oc2cc(O)ccc12	none (not shown: Neddyl block)
CNC(C)C#Cc1ccc2c(=O)c3c(OC)cccc3oc2c1 (stereo unspecified)	VIM-2 inhibitor 14 (no result: Neddyl block) | IMP-1 inh-2 inactive | VIM-2 FRET inh inactive | TEM-1 inh inactive | VIM-2 confirm 2 31
